ChEMBL document CHEMBL2010673, “Structure-activity relationship of pyrrole based S-nitrosoglutathione reductase inhibitors: carboxamide modification” (Bioorg Med Chem Lett, 2012)
The source made the active and inactive calls.

Columns and labels:
[1] = target: Neuropeptide Y receptor type 2 (Homo sapiens) (UniProt P49146); assay: Inhibition of Y2 receptor at 10 uM by radioligand displacement assay
Summary of the method: (§1)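 Off-target radioligand binding panel. Test compound at 10 µM. Each assay had at least 6 control wells, with or without vehicle, for soluble compounds. Values are percent inhibition of radioligand binding. ≥50% inhibition was scored as a positive response.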

[2] = target: Adenosine receptor A3 (Homo sapiens) (UniProt P0DMS8); assay: Inhibition of adenosine A3 receptor at 10 uM by radioligand displacement assay
Summary of the method: (§2)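 Off-target panel: radioligand binding to each receptor, channel or transporter with test compound at 10 µM; activity reported as percent inhibition of specific binding. At least 6 control wells with or without vehicle per assay. Inhibition of 50% or greater counted as a positive response.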

[3] = target: Cannabinoid receptor 1 (Homo sapiens) (UniProt P21554); assay: Inhibition of CB1 receptor at 10 uM by radioligand displacement assay; summary of the method: as §1
[4] = target: Cholecystokinin receptor type A (Homo sapiens) (UniProt P32238); assay: Inhibition of CCK1 receptor at 10 uM by radioligand displacement assay; summary of the method: as §1
[5] = target: Galanin receptor type 2 (Homo sapiens) (UniProt O43603); assay: Inhibition of GAL2 receptor at 10 uM by radioligand displacement assay; summary of the method: as §1
[6] = Inhibition of Sodium channel at 10 uM by radioligand displacement assay; summary of the method: as §1
[7] = target: Thromboxane A2 receptor (Homo sapiens) (UniProt P21731); assay: Inhibition of TP receptor at 10 uM by radioligand displacement assay; summary of the method: as §1
[8] = Inhibition of L-type calcium channel at 10 uM by radioligand displacement assay; summary of the method: as §1
[9] = target: Adenosine receptor A2a (Homo sapiens) (UniProt P29274); assay: Inhibition of adenosine A2a receptor at 10 uM by radioligand displacement assay; summary of the method: as §1
[10] = target: Sodium-dependent serotonin transporter (Homo sapiens) (UniProt P31645); assay: Inhibition of 5HT transporter at 10 uM by radioligand displacement assay; summary of the method: as §1
[11] = target: 5-hydroxytryptamine receptor 2B (Homo sapiens) (UniProt P41595); assay: Inhibition of 5HT2b receptor at 10 uM by radioligand displacement assay; summary of the method: as §1
[12] = target: Muscarinic acetylcholine receptor M2 (Homo sapiens) (UniProt P08172); assay: Inhibition of M2 receptor at 10 uM by radioligand displacement assay; summary of the method: as §1
[13] = target: Translocator protein (Homo sapiens) (UniProt P30536); assay: Inhibition of Benzodiazepine receptor at 10 uM by radioligand displacement assay; summary of the method: as §1
[14] = target: Vasoactive intestinal polypeptide receptor 1 (Homo sapiens) (UniProt P32241); assay: Inhibition of VPAC1 receptor at 10 uM by radioligand displacement assay; summary of the method: as §1
[15] = target: Type-1 angiotensin II receptor (Homo sapiens) (UniProt P30556); assay: Inhibition of AT1 receptor at 10 uM by radioligand displacement assay; summary of the method: as §1
[16] = target: 5-hydroxytryptamine receptor 6 (Homo sapiens) (UniProt P50406); assay: Inhibition of 5HT6 receptor at 10 uM by radioligand displacement assay; summary of the method: as §1
[17] = Inhibition of alpha2 adrenergic receptor at 10 uM by radioligand displacement assay; summary of the method: as §2
[18] = target: Beta-2 adrenergic receptor (Homo sapiens) (UniProt P07550); assay: Inhibition of Beta2 adrenergic receptor at 10 uM by radioligand displacement assay; summary of the method: as §1
[19] = Inhibition of Kv channel at 10 uM by radioligand displacement assay; summary of the method: as §1
[20] = target: Neuromedin-K receptor (Homo sapiens) (UniProt P29371); assay: Inhibition of NK3 receptor at 10 uM by radioligand displacement assay; summary of the method: as §1
[21] = target: Endothelin-1 receptor (Homo sapiens) (UniProt P25101); assay: Inhibition of Eta receptor at 10 uM by radioligand displacement assay; summary of the method: as §1
[22] = target: 5-hydroxytryptamine receptor 1B (Homo sapiens) (UniProt P28222); assay: Inhibition of 5HT1b receptor at 10 uM by radioligand displacement assay; summary of the method: as §1
[23] = target: Sodium-dependent noradrenaline transporter (Homo sapiens) (UniProt P23975); assay: Inhibition of norepinephrine […] at 10 uM by radioligand displacement assay; summary of the method: as §2
[24] = target: C-X-C chemokine receptor type 2 (Homo sapiens) (UniProt P25025); assay: Inhibition of CXCR2 receptor at 10 uM by radioligand displacement assay; summary of the method: as §1
[25] = target: Beta-1 adrenergic receptor (Homo sapiens) (UniProt P08588); assay: Inhibition of Beta1 adrenergic receptor at 10 uM by radioligand displacement assay; summary of the method: as §1
[26] = target: 5-hydroxytryptamine receptor 3A (Homo sapiens) (UniProt P46098); assay: Inhibition of 5HT3 receptor at 10 uM by radioligand displacement assay; summary of the method: as §1
[27] = target: Kappa-type opioid receptor (Homo sapiens) (UniProt P41145); assay: Inhibition of Kappa opioid receptor at 10 uM by radioligand displacement assay; summary of the method: as §1
[28] = Inhibition of sst receptor at 10 uM by radioligand displacement assay; summary of the method: as §2
[29] = target: 5-hydroxytryptamine receptor 1A (Homo sapiens) (UniProt P08908); assay: Inhibition of 5HT1A receptor at 10 uM by radioligand displacement assay; summary of the method: as §1
[30] = target: Histamine H2 receptor (Homo sapiens) (UniProt P25021); assay: Inhibition of H2 receptor at 10 uM by radioligand displacement assay; summary of the method: as §1
[31] = Inhibition of delta2 opioid receptor at 10 uM by radioligand displacement assay; summary of the method: as §2
[32] = target: Melanocortin receptor 4 (Homo sapiens) (UniProt P32245); assay: Inhibition of MC4 receptor at 10 uM by radioligand displacement assay; summary of the method: as §1
[33] = target: Vasopressin V1a receptor (Homo sapiens) (UniProt P37288); assay: Inhibition of V1a receptor at 10 uM by radioligand displacement assay; summary of the method: as §1
[34] = Inhibition of alpha1 adrenergic receptor at 10 uM by radioligand displacement assay; summary of the method: as §2
[35] = target: Sodium-dependent dopamine transporter (Homo sapiens) (UniProt Q01959); assay: Inhibition of dopamine transporter at 10 uM by radioligand displacement assay; summary of the method: as §2
[36] = Inhibition of MT1 receptor at 10 uM by radioligand displacement assay; summary of the method: as §1
[37] = target: Nociceptin receptor (Homo sapiens) (UniProt P41146); assay: Inhibition of NOP receptor at 10 uM by radioligand displacement assay; summary of the method: as §1
[38] = target: C-C chemokine receptor type 1 (Homo sapiens) (UniProt P32246); assay: Inhibition of CCR1 receptor at 10 uM by radioligand displacement assay; summary of the method: as §1
[39] = target: D(2) dopamine receptor (Homo sapiens) (UniProt P14416); assay: Inhibition of D2S receptor at 10 uM by radioligand displacement assay; summary of the method: as §1
[40] = Inhibition of chloride channel at 10 uM by radioligand displacement assay; summary of the method: as §2
[41] = target: Substance-K receptor (Homo sapiens) (UniProt P21452); assay: Inhibition of NK2 receptor at 10 uM by radioligand displacement assay; summary of the method: as §1
[42] = Inhibition of Small conductance calcium-activated potassium channel at 10 uM by radioligand displacement assay; summary of the method: as §1
[43] = target: Neuropeptide Y receptor type 1 (Homo sapiens) (UniProt P25929); assay: Inhibition of Y1 receptor at 10 uM by radioligand displacement assay; summary of the method: as §1

Measured: inhibition

Chain of Adenosine receptor A2a (Homo sapiens) (P29274 whole entry): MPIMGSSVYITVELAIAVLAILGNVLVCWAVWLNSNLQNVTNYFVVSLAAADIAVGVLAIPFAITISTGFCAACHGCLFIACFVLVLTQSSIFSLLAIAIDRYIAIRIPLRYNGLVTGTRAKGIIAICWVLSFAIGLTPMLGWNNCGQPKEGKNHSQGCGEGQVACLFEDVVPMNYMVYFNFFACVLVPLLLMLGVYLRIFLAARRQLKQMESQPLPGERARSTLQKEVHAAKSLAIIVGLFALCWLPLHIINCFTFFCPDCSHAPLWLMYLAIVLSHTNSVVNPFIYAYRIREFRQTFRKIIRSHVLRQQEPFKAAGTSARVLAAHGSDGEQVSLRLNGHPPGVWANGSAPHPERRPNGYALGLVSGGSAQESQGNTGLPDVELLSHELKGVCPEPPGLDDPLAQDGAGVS
Chain of Histamine H2 receptor (Homo sapiens) (P25021 whole entry): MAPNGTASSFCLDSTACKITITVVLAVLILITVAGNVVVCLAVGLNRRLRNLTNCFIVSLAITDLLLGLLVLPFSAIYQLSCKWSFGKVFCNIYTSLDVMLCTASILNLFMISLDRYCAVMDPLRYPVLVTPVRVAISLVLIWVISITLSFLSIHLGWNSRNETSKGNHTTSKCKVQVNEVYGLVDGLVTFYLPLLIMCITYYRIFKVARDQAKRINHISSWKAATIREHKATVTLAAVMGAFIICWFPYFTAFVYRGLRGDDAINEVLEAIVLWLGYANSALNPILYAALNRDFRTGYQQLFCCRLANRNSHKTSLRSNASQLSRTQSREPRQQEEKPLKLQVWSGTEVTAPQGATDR
Chain of 5-hydroxytryptamine receptor 1A (Homo sapiens) (P08908 whole entry): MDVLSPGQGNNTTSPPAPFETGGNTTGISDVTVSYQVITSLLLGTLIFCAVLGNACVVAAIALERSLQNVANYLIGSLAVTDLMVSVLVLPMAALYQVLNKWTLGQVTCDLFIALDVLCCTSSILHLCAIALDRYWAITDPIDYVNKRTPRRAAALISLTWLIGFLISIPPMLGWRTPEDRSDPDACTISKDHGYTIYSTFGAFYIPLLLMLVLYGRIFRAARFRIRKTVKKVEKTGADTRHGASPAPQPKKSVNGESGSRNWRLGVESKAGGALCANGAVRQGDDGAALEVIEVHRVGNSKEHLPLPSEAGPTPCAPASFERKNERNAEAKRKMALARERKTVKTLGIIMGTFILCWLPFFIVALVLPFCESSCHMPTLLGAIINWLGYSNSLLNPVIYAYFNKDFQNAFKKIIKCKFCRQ
Chain of Vasopressin V1a receptor (Homo sapiens) (P37288 whole entry, looked up): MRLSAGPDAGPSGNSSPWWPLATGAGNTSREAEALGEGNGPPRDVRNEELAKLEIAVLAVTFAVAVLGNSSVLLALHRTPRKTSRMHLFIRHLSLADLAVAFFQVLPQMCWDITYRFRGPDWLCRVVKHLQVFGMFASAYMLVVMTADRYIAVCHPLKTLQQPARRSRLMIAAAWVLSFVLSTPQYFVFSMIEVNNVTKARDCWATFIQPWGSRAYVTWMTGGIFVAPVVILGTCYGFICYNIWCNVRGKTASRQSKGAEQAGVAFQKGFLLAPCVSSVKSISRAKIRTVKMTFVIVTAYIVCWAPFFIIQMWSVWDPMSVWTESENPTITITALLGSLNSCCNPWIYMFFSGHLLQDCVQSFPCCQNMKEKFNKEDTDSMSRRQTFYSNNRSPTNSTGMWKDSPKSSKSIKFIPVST
Chain of Muscarinic acetylcholine receptor M2 (Homo sapiens) (P08172 whole entry): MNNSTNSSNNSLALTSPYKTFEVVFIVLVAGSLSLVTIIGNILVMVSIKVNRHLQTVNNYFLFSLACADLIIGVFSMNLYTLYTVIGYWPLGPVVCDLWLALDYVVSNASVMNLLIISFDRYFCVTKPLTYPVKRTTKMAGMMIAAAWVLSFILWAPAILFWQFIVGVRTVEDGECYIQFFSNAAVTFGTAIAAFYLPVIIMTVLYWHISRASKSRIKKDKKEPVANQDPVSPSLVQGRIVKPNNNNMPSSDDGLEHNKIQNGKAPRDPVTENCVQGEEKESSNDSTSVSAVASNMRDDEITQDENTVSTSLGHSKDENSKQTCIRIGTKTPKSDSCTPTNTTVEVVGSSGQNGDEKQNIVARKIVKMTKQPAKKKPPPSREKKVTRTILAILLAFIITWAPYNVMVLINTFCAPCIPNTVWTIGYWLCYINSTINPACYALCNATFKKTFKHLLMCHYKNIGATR
Chain of Translocator protein (Homo sapiens) (P30536 whole entry): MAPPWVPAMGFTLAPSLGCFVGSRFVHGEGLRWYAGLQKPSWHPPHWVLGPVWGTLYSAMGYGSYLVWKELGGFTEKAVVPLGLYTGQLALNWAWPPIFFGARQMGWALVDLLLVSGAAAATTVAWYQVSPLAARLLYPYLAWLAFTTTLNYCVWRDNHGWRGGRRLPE
Chain of D(2) dopamine receptor (Homo sapiens) (P14416 whole entry): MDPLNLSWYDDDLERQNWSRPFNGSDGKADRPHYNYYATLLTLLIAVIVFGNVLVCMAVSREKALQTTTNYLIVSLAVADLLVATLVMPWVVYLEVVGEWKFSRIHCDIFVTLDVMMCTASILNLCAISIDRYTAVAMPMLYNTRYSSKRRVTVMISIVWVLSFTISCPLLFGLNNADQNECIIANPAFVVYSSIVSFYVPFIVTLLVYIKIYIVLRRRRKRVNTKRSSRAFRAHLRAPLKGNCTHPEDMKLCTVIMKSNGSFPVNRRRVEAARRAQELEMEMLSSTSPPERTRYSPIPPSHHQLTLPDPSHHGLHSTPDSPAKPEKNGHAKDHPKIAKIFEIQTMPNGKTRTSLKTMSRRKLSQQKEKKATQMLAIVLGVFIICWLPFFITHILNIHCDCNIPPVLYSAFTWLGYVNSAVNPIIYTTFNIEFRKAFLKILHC
Chain of Kappa-type opioid receptor (Homo sapiens) (P41145 whole entry): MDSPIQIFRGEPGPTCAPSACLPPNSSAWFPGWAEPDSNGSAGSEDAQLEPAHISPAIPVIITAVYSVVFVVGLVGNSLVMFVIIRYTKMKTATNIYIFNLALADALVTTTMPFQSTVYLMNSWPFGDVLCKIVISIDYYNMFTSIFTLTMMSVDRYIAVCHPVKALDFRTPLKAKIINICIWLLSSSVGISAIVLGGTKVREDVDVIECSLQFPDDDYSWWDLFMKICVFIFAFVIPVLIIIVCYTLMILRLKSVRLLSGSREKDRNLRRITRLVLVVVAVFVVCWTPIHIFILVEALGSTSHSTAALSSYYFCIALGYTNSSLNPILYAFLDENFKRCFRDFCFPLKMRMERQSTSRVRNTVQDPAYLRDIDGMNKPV
Chain of Endothelin-1 receptor (Homo sapiens) (P25101 whole entry): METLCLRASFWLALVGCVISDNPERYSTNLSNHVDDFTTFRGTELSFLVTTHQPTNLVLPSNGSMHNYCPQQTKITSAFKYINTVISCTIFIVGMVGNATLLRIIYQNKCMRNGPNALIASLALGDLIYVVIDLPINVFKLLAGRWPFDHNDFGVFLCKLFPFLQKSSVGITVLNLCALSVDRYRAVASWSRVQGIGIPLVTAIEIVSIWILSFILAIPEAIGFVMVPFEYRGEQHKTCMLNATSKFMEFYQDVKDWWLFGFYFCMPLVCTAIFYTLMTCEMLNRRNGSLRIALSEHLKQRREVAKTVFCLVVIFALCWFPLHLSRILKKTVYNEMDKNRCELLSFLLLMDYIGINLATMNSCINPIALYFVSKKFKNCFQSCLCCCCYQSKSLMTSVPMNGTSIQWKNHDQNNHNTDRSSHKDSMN
Chain of Melanocortin receptor 4 (Homo sapiens) (P32245 whole entry): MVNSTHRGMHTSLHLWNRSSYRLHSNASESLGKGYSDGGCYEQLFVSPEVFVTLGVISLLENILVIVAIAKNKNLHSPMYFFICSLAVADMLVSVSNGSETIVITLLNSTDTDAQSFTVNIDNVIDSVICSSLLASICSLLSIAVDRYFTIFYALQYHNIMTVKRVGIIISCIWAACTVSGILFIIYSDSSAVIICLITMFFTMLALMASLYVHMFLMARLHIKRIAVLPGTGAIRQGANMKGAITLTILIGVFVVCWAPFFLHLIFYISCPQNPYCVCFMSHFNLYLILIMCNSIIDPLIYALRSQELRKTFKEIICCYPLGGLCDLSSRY
Chain of Type-1 angiotensin II receptor (Homo sapiens) (P30556 whole entry): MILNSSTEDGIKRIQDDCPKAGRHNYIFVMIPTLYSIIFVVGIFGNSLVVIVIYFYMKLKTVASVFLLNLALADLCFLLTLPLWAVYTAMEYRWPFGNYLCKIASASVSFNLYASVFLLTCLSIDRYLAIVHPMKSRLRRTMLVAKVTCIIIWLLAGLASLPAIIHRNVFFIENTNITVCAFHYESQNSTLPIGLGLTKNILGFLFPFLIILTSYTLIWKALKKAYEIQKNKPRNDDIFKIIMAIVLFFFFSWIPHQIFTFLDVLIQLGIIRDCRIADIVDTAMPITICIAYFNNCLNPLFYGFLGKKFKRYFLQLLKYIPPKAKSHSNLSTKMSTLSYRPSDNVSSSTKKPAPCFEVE
Chain of 5-hydroxytryptamine receptor 3A (Homo sapiens) (P46098 whole entry): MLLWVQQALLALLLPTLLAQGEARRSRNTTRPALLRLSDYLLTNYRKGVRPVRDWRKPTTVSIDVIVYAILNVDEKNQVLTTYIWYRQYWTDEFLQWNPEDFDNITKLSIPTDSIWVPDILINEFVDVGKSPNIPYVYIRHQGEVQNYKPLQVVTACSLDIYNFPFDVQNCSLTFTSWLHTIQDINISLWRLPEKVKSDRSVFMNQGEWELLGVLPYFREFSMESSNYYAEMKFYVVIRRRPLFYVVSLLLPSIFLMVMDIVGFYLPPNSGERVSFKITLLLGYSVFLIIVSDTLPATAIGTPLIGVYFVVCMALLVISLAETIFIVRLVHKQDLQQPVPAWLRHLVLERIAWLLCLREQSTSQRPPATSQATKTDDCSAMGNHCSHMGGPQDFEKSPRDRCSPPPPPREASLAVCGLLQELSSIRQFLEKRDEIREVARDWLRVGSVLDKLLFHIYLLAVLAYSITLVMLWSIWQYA

Cc1cc(NS(C)(=O)=O)ccc1-n1c(CCC(=O)O)ccc1-c1ccc(-n2ccnc2)cc1
inactive: all assays above

Cc1cc(NS(C)(=O)=O)ccc1-n1c(CCC(=O)O)ccc1-c1ccc(-n2ccnc2C)s1
inactive: all assays above
